Source: ChEMBL document CHEMBL5543124, “Lead Compound Development of SRC-3 Inhibitors with Improved Pharmacokinetic Properties and Anticancer Efficacy” (J Med Chem, 2024)
Active and inactive are the calls of the source. The calls are words filed in the database; no cut-off is given here.

How the values were obtained:
LNCaP [1] = assay: Antitumor activity against human LNCaP cells xenografted in SCID mouse assessed as increase in positive cells of cleaved caspase-3 at 10 mg/kg,ip administration measured after 4 weeks by immunohistochemical analysis; format: functional
How it was run: (§1)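 LNCaP subcutaneous xenograft tumors in SCID mice, collected at the end of 4 weeks of 10 mg/kg ip daily dosing or vehicle. IHC for Ki67 and cleaved caspase 3 run on eight tumors from eight mice, at least five fields each; positive cells counted; mean ± SEM reported.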

MDA-MB-468 = assay: Cytotoxicity against human MDA-MB-468 cells assessed as inhibition of cell growth incubated for 72 hrs by MTT assay; format: functional, cell-based; details: MDA-MB-468, 72 h
How it was run: (§2)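 Cells seeded and grown to 70–80% confluence, then exposed for 72 h to a titration series (0.2–1000 nM). Viability read by MTT relative to untreated cells, with 6 replicates per concentration. IC50 fitted with a Hill-slope model.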

MDA-PCa-118b [2] = assay: Antitumor activity against patient derived MDA-PCa-118b cells xenografted in SCID mouse assessed as reduction in tumor burden in femur at 10 mg/kg,ip administration measured after 4 weeks by CT imaging analysis; format: functional, organism-based; details: Homo sapiens
How it was run: (§3)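 AR-PDX 118b cells (1×10^5) injected via intra-femoral artery in male SCID mice (8–9 weeks). After 2 weeks, 10 mg/kg/day ip or vehicle for 4 weeks (n = 9/group). X-ray imaging every two weeks. At the end, femurs CT-scanned (5 per group) with 3D-reconstruction tumor size, and H&E histology used for tumor/femur area ratio.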

BT-474 = assay: Cytotoxicity against human BT-474 cells assessed as inhibition of cell growth incubated for 72 hrs by MTT assay; format: functional, cell-based; details: BT-474, 72 h; how it was run: as §2
[3] = Antitumor activity against patient derived MDA-PCa-118b cells xenografted in SCID mouse assessed as reduction in femur volume at 10 mg/kg,ip administration measured after 4 weeks by CT imaging analysis; format: functional, Homo sapiens; set-up: scale not given: the % may be the effect or the level left; how it was run: as §3
MDA-PCa-118b [4] = assay: Antitumor activity against patient derived MDA-PCa-118b cells xenografted in SCID mouse assessed as reduction in tumor burden in femur at 10 mg/kg,ip administration measured after 4 weeks by hematoxylin and eosin staining based analysis; format: functional, organism-based; details: Homo sapiens; how it was run: as §3
LNCaP [5] = assay: Antitumor activity against human LNCaP cells xenografted in SCID mouse assessed as reduction in tumor growth at 10 mg/kg,ip administration measured after 1 week; format: functional, organism-based; details: time 1.0 weeks
How it was run: (§4)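 LNCaP cells (1×10^7) injected subcutaneously on both flanks of male SCID mice. From 4 weeks post-inoculation, 10 mg/kg ip daily for 4 weeks or vehicle (n = 10 vs 11). Caliper tumor size measured weekly (length × width²/2); survival endpoint at tumor diameter 3 cm.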

LNCaP [6] = assay: Antitumor activity against human LNCaP cells xenografted in SCID mouse assessed as increase in mouse survival at 10 mg/kg,ip administration measured after 4 weeks; format: functional, organism-based; how it was run: as §4
[7] = Antitumor activity against patient derived MDA-PCa-118b cells xenografted in SCID mouse assessed as reduction in ratio of tumor area to femur area at 10 mg/kg,ip administration measured after 4 weeks by CT imaging analysis; format: functional, Homo sapiens; set-up: scale not given: the % may be the effect or the level left; how it was run: as §3
LNCaP [8] = assay: Antitumor activity against human LNCaP cells xenografted in SCID mouse assessed as reduction in Ki67 expression at 10 mg/kg,ip administration measured after 4 weeks by immunohistochemical analysis; format: functional, organism-based; how it was run: as §1
MDA-PCa-118b [9] = assay: Antitumor activity against patient derived MDA-PCa-118b cells xenografted in SCID mouse assessed as reduction in bone metastasis at 10 mg/kg,ip administration measured after 4 weeks by X-ray imaging analysis; format: functional, organism-based; details: Homo sapiens; how it was run: as §3
MDA-PCa-118b [10] = assay: Antitumor activity against patient derived MDA-PCa-118b cells xenografted in SCID mouse assessed as reduction in bone damage at 10 mg/kg,ip administration measured after 4 weeks by X-ray imaging analysis; format: functional, organism-based; details: Homo sapiens; how it was run: as §3
LNCaP [11] = assay: Cytotoxicity against human LNCaP cells assessed as inhibition of cell growth incubated for 72 hrs by MTT assay; format: functional, cell-based; how it was run: as §2
LNCaP [12] = assay: Antitumor activity against human LNCaP cells xenografted in SCID mouse assessed as reduction in tumor growth at 10 mg/kg,ip administration measured after 4 weeks; format: functional; set-up: scale not given: the % may be the effect or the level left
How it was run: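 Male SCID mice received 1×10^7 LNCaP cells subcutaneously under the back skin on both sides. Daily i.p. dosing at 10 mg/kg or vehicle began 4 weeks after inoculation and ran for 4 weeks. Tumor length and width were measured weekly, and size was calculated as length × width × width/2.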

MCF7 = assay: Cytotoxicity against human MCF7 cells assessed as inhibition of cell growth incubated for 72 hrs by MTT assay; format: functional, cell-based; details: MCF7, 72 h
LNCaP [13] = assay: Antitumor activity against human LNCaP cells xenografted in SCID mouse assessed as increase in cleaved caspase-3 expression at 10 mg/kg,ip administration measured after 4 weeks by immunohistochemical analysis; format: functional, organism-based; how it was run: as §1
LNCaP [14] = assay: Antitumor activity against human LNCaP cells xenografted in SCID mouse assessed as reduction in microvascular density at 10 mg/kg,ip administration measured after 4 weeks by immunohistochemical analysis relative to control; format: functional; set-up: scale not given: the % may be the effect or the level left
How it was run: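 LNCaP xenografts were grown subcutaneously on both flanks of male SCID mice and treated i.p. at 10 mg/kg once daily for 4 weeks, starting 4 weeks after inoculation, with a vehicle control. Tumors were collected at the end of treatment for CD31 immunohistochemistry. Microvascular structures were counted in at least five areas per tumor, using eight tumors from eight mice. Data are mean ± SEM.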

PANC-1 = assay: Cytotoxicity against human PANC-1 cells assessed as inhibition of cell growth incubated for 72 hrs by MTT assay; format: functional, cell-based; details: PANC-1, 72 h; how it was run: as §2

For C/C(=N\N=c1/[nH]c2cc(F)c(F)cc2n1C)c1ncccn1, the Activity (LNCaP [1]) was 10%, the IC50 (MDA-MB-468) was 32 nM and the Activity (MDA-PCa-118b [2]) was “Active”. For the same compound, the IC50 (BT-474) was 1 nM, the Activity [3] was >55% and the Activity (MDA-PCa-118b [4]) was “Active”. For the same compound, the Activity (LNCaP [5]) was “Active”, the Activity (LNCaP [6]) was “Active” and the Activity [7] was >50%. For the same compound, the Activity (LNCaP [8]) was “Active”, the Activity (MDA-PCa-118b [9]) was “Active” and the Activity (MDA-PCa-118b [10]) was “Active”. The IC50 (LNCaP [11]) was 11 nM, the Activity (LNCaP [12]) was >65% and the IC50 (MCF7) was 3.3 nM. The Activity (LNCaP [13]) was “Active”, the Activity (LNCaP [14]) was >50% and the IC50 (PANC-1) was 8 nM.
